Tests used:
HT-29 = assay: Concentration required to inhibit growth of human […] cell line by 50% was determined; assay type: functional, cell-based
Method in brief: (§1)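 SRB colorimetric growth assay in A549 lung and HT-29 colon carcinoma cells. Cells seeded at 5 × 10^3 per well in RPMI and attached for 18 h in drug-free medium. Samples added in (3:7) DMSO/H2O for 48–72 h exposure. Cells fixed with cold 50% (w/v) TCA at 4 °C for 60 min, then stained with 0.4% SRB in 1% acetic acid for 10 min. Bound dye solubilised in Tris, OD read at 490 nm.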

A549 = assay: Concentration required to inhibit growth of human A549 cell line by 50%; assay type: functional, cell-based; method in brief: as §1

Row | Compound | IC50 (HT-29) | IC50 (A549)
1 | CC[C@H](C)C1NC(=O)[C@@H](NC(=O)[C@@H](CC(C)C)N2CCC3(CCCN3C(=O)C(C)=O)C2=O)[C@@H](C)OC(=O)[C@H](Cc2ccc(O)cc2)N(C)C(=O)[C@@H]2CCCN2C(=O)[C@H](CC(C)C)NC(=O)[C@@H](C(C)C)OC(=O)C[C@H]1O (stereo partly drawn) | 93.8 nM | 93.8 nM
2 | CC[C@H](C)[C@@H]1NC(=O)[C@@H](NC(=O)[C@@H](C)N2CCC3(CCCN3C(=O)C(C)=O)C2=O)[C@@H](C)OC(=O)[C@H](Cc2ccc(OC)cc2)N(C)C(=O)[C@@H]2CCCN2C(=O)[C@H](CC(C)C)NC(=O)[C@H](C)C(=O)[C@@H](C(C)C)OC(=O)C[C@H]1O (stereo partly drawn) | 8.9 nM | 8.55 nM
3 | CC[C@H](C)[C@@H]1NC(=O)[C@@H](NC(=O)[C@@H](C)N2CCC3(CCCN3C(=O)C(C)C)C2=O)[C@@H](C)OC(=O)[C@H](Cc2ccc(OC)cc2)N(C)C(=O)[C@@H]2CCCN2C(=O)[C@H](CC(C)C)NC(=O)[C@H](C)C(=O)[C@@H](C(C)C)OC(=O)C[C@H]1O (stereo partly drawn) | 89.1 nM | 89.1 nM
4 | CC[C@H](C)[C@@H]1NC(=O)[C@@H](NC(=O)[C@@H](C)N2CCC3(CCCN3C(=O)OC(C)(C)C)C2=O)[C@@H](C)OC(=O)[C@H](Cc2ccc(OC)cc2)N(C)C(=O)[C@@H]2CCCN2C(=O)[C@H](CC(C)C)NC(=O)[C@H](C)C(=O)[C@@H](C(C)C)OC(=O)C[C@H]1O (stereo partly drawn) | 8.68 nM | 8.68 nM
5 | CC[C@H](C)C1NC(=O)[C@@H](NC(=O)[C@@H](CC(C)C)N2CCC3(CCCN3C(=O)C(C)C)C2=O)[C@@H](C)OC(=O)[C@H](Cc2ccc(O)cc2)N(C)C(=O)[C@@H]2CCCN2C(=O)[C@H](CC(C)C)NC(=O)[C@@H](C(C)C)OC(=O)C[C@H]1O (stereo partly drawn) | 93.8 nM | 93.8 nM
6 | CC[C@H](C)C1NC(=O)[C@@H](NC(=O)[C@@H](CC(C)C)N2CCC3(CCCN3C(=O)OC(C)(C)C)C2=O)[C@@H](C)OC(=O)[C@H](Cc2ccc(O)cc2)N(C)C(=O)[C@@H]2CCCN2C(=O)[C@H](CC(C)C)NC(=O)[C@@H](C(C)C)OC(=O)C[C@H]1O (stereo partly drawn) | 4.56 nM | 4.56 nM
7 | C=C(C)C(=O)N1CCCC12CCN([C@H](CC(C)C)C(=O)N[C@@H]1C(=O)NC([C@@H](C)CC)[C@H](O)CC(=O)O[C@H](C(C)C)C(=O)N[C@@H](CC(C)C)C(=O)N3CCC[C@H]3C(=O)N(C)[C@@H](Cc3ccc(O)cc3)C(=O)O[C@@H]1C)C2=O (stereo partly drawn) | 93.9 nM | 93.9 nM
8 | CC[C@H](C)C1NC(=O)[C@@H](NC(=O)[C@@H](CC(C)C)N(C)C(=O)[C@@H]2CCCN2C(=O)C(C)=O)[C@@H](C)OC(=O)[C@H](Cc2ccc(O)cc2)N(C)C(=O)[C@@H]2CCCN2C(=O)[C@H](CC(C)C)NC(=O)[C@@H](C(C)C)OC(=O)C[C@H]1O (stereo partly drawn) [DEHYDROTAMANDARIN A] | 0.47 nM | 0.47 nM
9 | CC[C@H](C)C1NC(=O)[C@@H](NC(=O)[C@@H](CC(C)C)N(C)C(=O)[C@@H]2CCCN2C(=O)C(C)O)[C@@H](C)OC(=O)[C@H](Cc2ccc(O)cc2)N(C)C(=O)[C@@H]2CCCN2C(=O)[C@H](CC(C)C)NC(=O)[C@@H](C(C)C)OC(=O)C[C@H]1O (stereo partly drawn) [TAMANDARIN A] | 0.95 nM | 0.95 nM
